Compound activity deposited in PubChem BioAssay by several laboratories.
Compounds with a hit are over-represented: about 2.9% of the library has one in this group of screens.
HCV core dimer: inhibitors of HCV core protein dimerization, primary screen, biochemical, TR-FRET, high-throughput. 0.33% of 300,000 active. TR-FRET GST/Flag-core106 dimerization, 1536-well. inhibition, % at 5 µM;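 active = inhibition above the mean of all tested compounds plus 3 SD, set per screening campaign, cut at about 45% in these data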
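Material: GST/Flag-tagged HCV core106 proteins. Incubation: 4 h, 22.5 °C incubation. Read-out basis: inhibition (%) from 671 over 617 nm ratio. Measured by: TR-FRET, excitation 340 nm, emission 617 and 671 nm.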
ABHD5 PLIN5 PPI: ABHD5-PLIN5 interaction inhibitors, primary screen, cell lysate, split luciferase complementation, luminescence; Split G. princeps luciferase complementation, 4 h; Perilipin-5 (Homo sapiens) + 1-acylglycerol-3-phosphate O-acyltransferase ABHD5 (Homo …; 0.78% of 360,000 active; inhibition, % at 4 µM; AID 602281, 2012;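 active = inhibition above the mean inhibition across every tested compound plus 3 SD, cut at about 22% in these data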;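 note: 0% = DMSO only wells and the 100% control is not disclosed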
HCV NS3 hel inh: inhibitors of HCV NS3 helicase, primary screen, biochemical, Cy5 molecular beacon fluorescence | inhibition, % at 10.9 µM | NS3 helicase DNA unwinding | 0.56% of 290,000 active;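 active = inhibition above the mean of all tested compounds plus 3 SD, set per campaign, cut at about 35% in these data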;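 note: 0% = DMSO wells and 100% = thioflavine S control wells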
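Measured by: Cy5 fluorescence, 0 and 60 min reads / Assay system: NS3 helicase fragment of HCV / Control set: low DMSO, high thioflavine S at 110 µM / Times: 1 h reaction at 25 °C, ATP-initiated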
PRMT1 inh: PRMT1 methyltransferase inhibitors, primary screen, biochemical, fluorescence polarization | 1.3% of 370,000 active | AID 652257, 2013 | recombinant PRMT1, activity-based probe fluorescence polarization | Protein arginine N-methyltransferase 1 (Homo sapiens), Q99873 | inhibition, % at 2.79 µM;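 active = inhibition above about 21% made by adding two undisclosed values, limit read from the data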
APOBEC3A inh: APOBEC3A ssDNA deaminase inhibitors, primary screen, selectivity assay for APOBEC3G inhibitor project, biochemical, FAM/TAMRA oligo cleavage fluorescence | recombinant A3A, FAM/TAMRA ssDNA deamination fluorescence | inhibition, % at 20 µM | 0.41% of 330,000 active;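 active = at least 40% inhibition at 20 µM here, with at most 30% in a related deaminase screen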;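 note: plate controls were A3A with DMSO for no effect and wells lacking A3A enzyme for full effect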
Target sequence (P31941 whole entry, looked up): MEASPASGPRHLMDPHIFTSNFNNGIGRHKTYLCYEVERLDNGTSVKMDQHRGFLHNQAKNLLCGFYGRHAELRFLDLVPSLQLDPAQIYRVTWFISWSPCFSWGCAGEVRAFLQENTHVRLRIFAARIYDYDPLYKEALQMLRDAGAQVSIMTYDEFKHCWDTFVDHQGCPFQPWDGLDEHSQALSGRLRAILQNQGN
APOBEC3G inh: APOBEC3G DNA deaminase inhibitors, primary screen, biochemical, fluorescence, single-stranded DNA substrate, uHTS; DNA dC->dU-editing enzyme APOBEC-3G (Homo sapiens), Q9HC16; recombinant A3G, ssDNA deamination FAM/TAMRA fluorescence; inhibition, % at 20 µM; 0.28% of 330,000 active; AID 493012, 2011;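 active = inhibition of at least 40% at 20 µM, with no more than 30% in the related APOBEC3A deaminase screen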;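 note: plate controls were DMSO wells with A3G for no effect and wells lacking A3G enzyme for full effect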
A3G conf: APOBEC3G deaminase inhibitor retest, confirmation, biochemical, fluorescence, single-stranded DNA substrate, single concentration; recombinant A3G ssDNA deaminase, UDG/FAM-TAMRA fluorescence; shares compounds with APOBEC3G inh; 72% of 890 active; inhibition, % at 20 µM;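 active = inhibition reaching a set limit in any replicate at 20 µM, the limit being 80% of the first screen's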
UDG A3G counter: E. coli UDG inhibitors, confirmation, counter-screen for APOBEC3G inhibitor project, biochemical, single concentration, fluorescence, FAM/TAMRA oligo. shares compounds with APOBEC3G inh. UDG counterscreen. inhibition, % at 20 µM. 710 tested, under 10 active. AID 504715, 2011;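 active = compounds giving 40% or more inhibition at 20 µM in any one of the three replicates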;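 note: plate controls were DMSO wells with UDG and oligo for no effect and DMSO wells lacking both for full effect; inhibitors lower the FAM signal released by uracil excision and alkaline cleavage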
Target sequence (P12295 whole entry, looked up): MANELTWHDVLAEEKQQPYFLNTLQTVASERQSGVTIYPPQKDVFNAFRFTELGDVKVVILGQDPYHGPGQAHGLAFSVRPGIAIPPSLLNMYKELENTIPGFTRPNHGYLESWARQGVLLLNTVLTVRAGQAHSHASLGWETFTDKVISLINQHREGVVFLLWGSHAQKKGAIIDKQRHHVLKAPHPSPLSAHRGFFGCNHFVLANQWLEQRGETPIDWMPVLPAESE
An asterisk follows results filed as active; / = no result given.

SMILES	HCV core dimer	ABHD5 PLIN5 PPI	HCV NS3 hel inh	PRMT1 inh	APOBEC3A inh	APOBEC3G inh	A3G conf	UDG A3G counter
CC1Cc2ccccc2N1C(=O)Cn1cc(C(F)(F)F)ccc1=O (centres undefined)	/	-1	/	-3	/	/	/	/
O=[N+]([O-])c1cc2c(cc1/C=N/n1c(-c3ccccc3)n[nH]c1=S)OCO2	6	-3	30	10	-3	55*	84*	-3
Cc1ccc(C(=O)CSc2ccc(-c3ccccc3)nn2)cc1	14	-2	-2	1	-3	74*	16	-1
Cc1cc(-c2n[nH]c(=S)n2/N=C/c2cccc(O)c2)n[nH]1	-1	0	-1	2	-1	49*	82*	-4
Oc1ccc(-c2cn3c(n2)SCC3)cc1O	-18	-9	15	17	3	59*	76*	-4
CC(C)Cn1c(-c2ccc(Br)o2)n[nH]c1=S	-3	-6	2	7	-4	41*	76*	-4
CCN(c1ccccc1)S(=O)(=O)c1ccc(N2CCN(c3ccc(O)cc3)CC2)nc1	/	-4	/	18	-1	22	/	/
CC(=O)OCC1=C(C(=O)OC(C)(C)C)N2C(=O)[C@@H](NC(=O)Cc3ccccc3)[C@H]2SC1	/	8	/	8	/	/	/	/
COc1ccc(N=Cc2ccccc2O)cc1	/	0	/	-3	/	/	/	/
CN(c1ccccc1)S(=O)(=O)c1ccc(C(=O)N2CCN(c3ccccc3)CC2)cc1	/	-4	/	-2	/	/	/	/
CCCC[C@@H]1Cc2[nH][nH]c(=O)c2[C@H](c2ccc3ccccc3c2)O1	/	17	/	0	/	/	/	/
CCOC(=O)c1c(NC(=S)Nc2ccccc2)sc2c1CCCCC2	5	-9	0	/	1	-2	/	/
COC(=O)[C@H](CC(C)C)N(CCc1cn(Cc2ccccc2)nn1)S(=O)(=O)c1ccc(F)cc1Br	/	/	/	-1	/	/	/	/
COc1cc(S(=O)(=O)Nc2cccc(C)c2)ccc1N=Cc1c(C)[nH]n(-c2ccccc2)c1=O	4	/	-2	/	1	55*	-2	/
Cc1ccccc1-c1cc(=O)c2ccccc2o1	/	9	/	2	0	-6	/	/
CS(=O)(=O)c1ccc(N)c(SSc2cc(S(C)(=O)=O)ccc2N)c1	-31	83*	/	87*	4	87*	95*	/
O=C(CCN1C(=O)/C(=C/c2ccc(Cl)cc2)SC1=S)Nc1cccc(C(=O)O)c1	20	4	21	-4	-1	-5	/	/
CCOC(=O)c1nc(S(C)(=O)=O)ncc1N1CCOCC1	-6	14	-4	2	-5	-7	/	/
CC1(C(=O)NS(=O)(=O)Cc2ccccc2)CCN1C(=O)C1(c2ccc(Cl)cc2)CCC1 (centres undefined)	/	-8	/	0	/	/	/	/
Cc1sc2nc(SCC(=O)c3ccc(O)c(O)c3)n(C)c(=O)c2c1C	/	/	/	4	/	/	/	/
COc1cccc(OC)c1C(=O)Nc1ccncc1	10	3	/	4	1	-4	/	/
CCOC(=O)C1=CN(Cc2cccc(F)c2)S(=O)(=O)N(CC)C1c1ccc(C(F)(F)F)cc1 (centres undefined)	/	-10	/	1	2	1	/	/
CCn1c(-c2cccc(S(=O)(=O)N3CCCC3)c2)n[nH]c1=S	-1	-3	-1	-4	1	51*	27*	-2
O=C(CCn1cccn1)N1CCCC(N2CCN(c3cccc(Cl)c3)CC2)C1 (centres undefined)	/	-4	1	0	2	0	/	/
Cc1cc(-c2n[nH]c(=S)n2/N=C/c2cccc([N+](=O)[O-])c2)n[nH]1	-14	0	-7	4	-2	65*	73*	-2
SMILES	HCV core dimer	ABHD5 PLIN5 PPI	HCV NS3 hel inh	PRMT1 inh	APOBEC3A inh	APOBEC3G inh	A3G conf	UDG A3G counter
CC(=O)OC1CCC2C3CCC4OC(=O)CCC4C3CCC12C (centres undefined)	/	5	/	4	/	/	/	/
Cc1cc(C)c(NS(=O)(=O)c2ccc3c(c2)oc(=O)n3C)c(C)c1	/	7	/	2	/	/	/	/
COc1ccc(/C=C/C(=O)C(C(N)=O)=C2SCCS2)cc1	0	0	-14	-1	-4	1	/	/
O=C(N/N=C/c1ccccc1)c1n[nH]c2c1CCCC2	-1	0	-11	-3	-6	-7	/	/
CCOC(=O)N1CCc2c(sc(N)c2C#N)C1	-4	/	11	4	0	49*	36*	/
Cc1ccc(-n2c(CCc3nc4ccccc4[nH]3)n[nH]c2=S)cc1	-3	3	2	-2	4	52*	27	/
CCOC(=O)c1cccc(NC(=O)Cn2cc3c(n2)CCC(C)C3)c1 (centres undefined)	0	-4	3	-2	2	47*	-2	/
CCOC(=O)c1c2c3c(cccc3[nH]c1=O)C(=O)c1ccccc1-2	9	1	-8	5	-3	53*	1	-2
COc1ccc(OC)c(CCNC(=O)Cn2sc3nc(C)cc(C)c3c2=O)c1	2	/	-4	/	0	63*	78*	/
CCOC(=O)C1=C(c2ccccc2)OC(N)=C(C#N)C1c1ccc(Cl)s1 (centres undefined)	1	16	20	1	-1	-10	/	/
COC(=O)Cc1sc(-c2ccccn2)nc1-c1ccccc1	-6	2	2	5	2	49*	41*	2
CCCC(C)c1nnc(NC(=O)C2CC(=O)N(CCc3ccc(F)cc3)C2)s1 (centres undefined)	14	3	0	4	2	45*	22*	3
CCN1CCN(c2nc(-c3ccccc3Cl)nc3ccccc23)CC1	-5	-3	-1	3	-5	44*	-1	-4
Cc1cccc(C)c1OCc1n[nH]c(=S)n1N	2	-8	-2	1	3	40*	54*	-3
